IC50, LTS and T/C data for six compounds are collected here from ChEMBL document CHEMBL1132144, “Synthesis of 9-O-substituted derivatives of 9-hydroxy-5, 6-dimethyl-6H-pyrido[4,3-b]carbazole-1-carboxylic acid (2-(dimethylamino)ethyl)amide and their 10- and 11-methyl analogues with improved antitumor activity” (J Med Chem, 1999).

In assay [1] the test system is B16. Description: Inhibition of murine B16 melanoma cell proliferation measured by the MTT assay. The assay is classed as functional, cell-based. The following applies: Mus musculus. The procedure, abridged:
(§1)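 Murine L1210 leukemia and B16 melanoma cells were grown in RPMI 1640 with 10% fetal calf serum, 2 mM L-glutamine, penicillin/streptomycin and 10 mM HEPES (pH 7.4). Cells were exposed to nine serial drug dilutions in triplicate for about four doubling times (L1210 48 h, B16 96 h), then read by microculture tetrazolium (MTT) assay. IC50 is the concentration halving optical density versus untreated controls, averaged over ≥2 independent experiments.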
For orientation: Formazan colour is commonly taken as a measure of viable cells.

The subject of assay [2] is L1210. The assay can be described thus: Inhibition of murine L1210 leukemia cell proliferation measured by the MTT assay. The assay is classed as functional, cell-based. The following applies: Mus musculus. A digest of the protocol:
as §1

Assay [3] has as its system Mus musculus. The assay can be described thus: Long-term survivors among 7 mice infected with B16 melanoma, scored on day 90 at 320 mg/kg dose on day 1. The assay is classed as functional.
Assay [4] has as its system Mus musculus. Description: Long-term survivors among 7 mice infected with P388 leukemia, scored on day 60 at 320 mg/kg dose on day 1. The assay is classed as functional. A digest of the protocol:
(§2)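 B6D2F1 mice in groups of 6–7 received 10^6 P388 cells ip on day 0. Dihydrochloride salts dissolved in water were injected iv on day 1 or on days 1, 5 and 9, at three doses and then five. Read-outs were % T/C (median survival treated/control × 100) and long-term survivors on day 60, both at the optimal dose (no toxic death, weight loss <20%).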

For assay [5], the system named is Mus musculus. Description: Percent median survival time of mice injected with P388 leukemia, at a intravenous compound dose of 80 mg/kg.
Assay [6] has as its system Mus musculus. Description: Percent median survival time of mice injected with P388 leukemia, at a intravenous compound dose of 320 mg/kg.
The test system of assay [7] is Mus musculus. The assay can be described thus: Long-term survivors among 6 mice infected with P388 leukemia, scored on day 60 at 80 mg/kg dose. Type of assay: functional. A digest of the protocol: (§3)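 B6D2F1 mice in groups of 6–7 were inoculated ip on day 0 with 10^6 P388 cells. Dihydrochloride salts were dissolved in water and given iv on day 1 or on days 1, 5 and 9. Doses ranged from a low nontoxic dose to a toxic one. Long-term survivors were counted at day 60.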

The test system of assay [8] is Mus musculus. Description: Long-term survivors among 6 mice infected with P388 leukemia, scored on day 60 at 40 mg/kg dose. The assay is classed as functional. A digest of the protocol: as §3
For assay [9], the system named is Mus musculus. The assay can be described thus: Percent median survival time of mice intraperitoneally injected with P388 leukemia was determined from tested at 80 mg/kg at day1 dose to that of control. The following applies: route intraperitoneal. Type of assay: functional. A digest of the protocol:
(§4)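 P388 leukemia in B6D2F1 mice (groups of 6–7), 10^6 cells inoculated ip on day 0. Dihydrochloride salts were dissolved in water and given iv on day 1 or on days 1, 5, 9. Three doses were tested, then five if active. %T/C = median survival treated/control × 100, reported at the optimal dose (no toxic death, weight loss <20%), from one or two representative experiments.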

Assay [10] relates to Mus musculus. Description: Percent median survival time of mice intraperitoneally injected with P388 leukemia was determined from tested at 40 mg/kg at day1,5,9 dose to that of control. Type of assay: functional. The note with it: route intraperitoneal. A digest of the protocol:
as §4

In assay [11] the test system is Mus musculus. The assay can be described thus: Percent median survival time of mice injected with B16 melanoma, at a intraperitoneal compound dose of 20 mg/kg.
For assay [12], the system named is Mus musculus. Description: Long-term survivors among 7 mice infected with B16 melanoma, scored on day 90 at 20 mg/kg dose on day 1. Type of assay: functional.
Assay [13] deals with Mus musculus. Description: Long-term survivors among 7 mice infected with P388 leukemia, scored on day 90 at 20 mg/kg dose on day 1. Type of assay: functional.
Assay [14] concerns Mus musculus. Description: Percent median survival time of mice injected with P388 leukemia, at a subcutaneous compound dose of 20 mg/kg on day 1, 5, 9. The assay is classed as functional.
In assay [15] the test system is Mus musculus. The assay can be described thus: Percent median survival time of mice injected with B16 melanoma, at a intraperitoneal compound dose of 10 mg/kg.
In assay [16] the test system is Mus musculus. The assay can be described thus: Percent median survival time of mice injected with B16 melanoma at 80 mg/Kg subcutaneous dose; not tested. Type of assay: functional.
The test system of assay [17] is Mus musculus. Description: Long-term survivors among 7 mice infected with B16 melanoma, scored on day 90 at 240 mg/kg dose on day 1. Type of assay: functional.
Assay [18] relates to Mus musculus. Description: Long-term survivors among 7 mice infected with P388 leukemia, scored on day 60 at 240 mg/kg dose on day 1. The assay is classed as functional. A digest of the protocol: as §2
Assay [19] has as its system Mus musculus. Description: Percent median survival time of mice injected with P388 leukemia at 160 mg/Kg dose; not tested. Type of assay: functional.
Assay [20] relates to Mus musculus. The assay can be described thus: Percent median survival time of mice injected with P388 leukemia at 240 mg/Kg dose; not tested. Type of assay: functional.
For assay [21], the system named is Mus musculus. The assay can be described thus: Long-term survivors among 12 mice infected with P388 leukemia, scored on day 60 at 20 mg/kg dose on day 1, 5, 9. The assay is classed as functional. The procedure, abridged:
as §3

For assay [22], the system named is Mus musculus. Description: Long-term survivors among 12 mice infected with P388 leukemia, scored on day 60 at 40 mg/kg dose on day 1. Type of assay: functional. A digest of the protocol: as §3
Assay [23] concerns Mus musculus. The assay can be described thus: Percent median survival time of mice injected with P388 leukemia, at dose of 20 mg/kg on day 1, 5, 9. Type of assay: functional. The procedure, abridged: as §4
Assay [24] concerns Mus musculus. Description: Percent median survival time of mice injected with P388 leukemia, at dose of 40 mg/kg on day 1. The assay is classed as functional. The procedure, abridged:
as §4

In assay [25] the test system is Mus musculus. Description: Long-term survivors among 21 mice infected with B16 melanoma, scored on day 90 at 5 mg/kg dose.
In assay [26] the test system is Mus musculus. The assay can be described thus: Percent median survival time of mice injected with B16 melanoma, at a intraperitoneal compound dose of 5 mg/kg.
The subject of assay [27] is Mus musculus. Description: Long-term survivors among 7 mice infected with B16 melanoma, scored on day 90 at 40 mg/kg dose on day 1, 5, 9. The assay is classed as functional.
The test system of assay [28] is Mus musculus. Description: Long-term survivors among 12 mice infected with P388 leukemia, scored on day 60 at 10 mg/kg dose on day 1, 5, 9. Type of assay: functional. The procedure, abridged:
as §3

In assay [29] the test system is Mus musculus. The assay can be described thus: Long-term survivors among 12 mice infected with P388 leukemia, scored on day 60 at 20 mg/kg dose on day 1. The assay is classed as functional. The procedure, abridged:
as §3

The subject of assay [30] is Mus musculus. Description: Percent median survival time of mice injected with P388 leukemia, at a subcutaneous compound dose of 10 mg/kg. The assay is classed as functional.
Assay [31] has as its system Mus musculus. Description: Percent median survival time of mice injected with P388 leukemia, at a subcutaneous compound dose of 20 mg/kg. The assay is classed as functional.

Regarding `Cc1c2ccnc(C(=O)NCCN(C)C)c2cc2c3cc(OC(=O)CCC(NC(=O)OC(C)(C)C)C(=O)O)ccc3n(C)c12` (configuration not stated), the IC50 in assay [1] is 0.004 µM; in [2] it was 0.0893 µM. Also, the LTS in assay [3] and in [4] was 0 each time. Further, the T/C in assay [5] and in [6] was >614% in each case.
For the compound `Cc1c2ccnc(C(=O)NCCN(C)C)c2cc2c3cc(OC(=O)N(C)C)ccc3n(C)c12`, the IC50 in [1] is 2.67 µM; in assay [2], 1.85 µM. For the same compound, the LTS in assay [7] and in assay [8] was 0 throughout. Further, the T/C was determined as 124% in assay [9], 119% in [10] and 161% in [11].
With `CCOCCC(=O)Oc1ccc2c(c1)c1cc3c(C(=O)NCCN(C)C)nccc3c(C)c1n2C`, the IC50 was 0.003 µM in assay [1] and 0.0057 µM in assay [2]. Further, the LTS in [12] and in assay [13] was 0 each time. Further, the figures for the T/C in assay [14] and in [15] were 222% and 157%, respectively.
On to `Cc1c2ccnc(C(=O)NCCN(C)C)c2cc2c3cc(OC(=O)NCCC(=O)O)ccc3n(C)c12`, for which the values for the IC50 in assay [1] and in assay [2] were 0.0787 µM and 0.654 µM, respectively. Moreover, the T/C in assay [16] came to 138%; in assay [19] it was 109%; in assay [20] it was 109%. Further, the LTS in [17] and in assay [18] was 0 each time.
Consider `Cc1c2c(C(=O)NCCN(C)C)nccc2c(C)c2c1c1cc(OC(=O)CCCC(=O)O)ccc1n2C`, for which the IC50 in assay [1] came to 0.0014 µM; in assay [2], 0.034 µM. The LTS is reported as 11 in assay [21], 11 in [22] and 0 in assay [25]. Also, the results for the T/C in [23], in [24] and in assay [26] were >640%, >640% and 202%, respectively.
In the case of `Cc1c2ccnc(C(=O)NCCN(C)C)c2cc2c3cc(OC(=O)C4C[C@@H]4c4ccccc4)ccc3n(C)c12` (some centres not stated), the IC50 is 0.0141 µM in assay [1] and 0.0309 µM in assay [2]. Moreover, the LTS in [27], in assay [28] and in [29] was 0 in each case. Also, the T/C stood at 152% in [30], 146% in assay [31] and 129% in assay [26].

What is called IC50 is the midpoint of a concentration-inhibition curve. A higher IC50 goes with weaker potency. One may read the T/C as the result in the treated group divided by that in the control group, in per cent.
